Experiments:
[1] = tested on: Mus musculus; assay: In vivo evaluation for antimalarial activity against Plasmodium berghei in percentage when administered orally in mice (Mus musculus); assay type: functional; set-up: concentration or dose not given beside the values
Summary of the method: (§1)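 Moro SPF mice infected with P. berghei ANKA, three per group. A single 100 mg/kg dose in 3% ethanol/7% Tween 80 (solution or suspension) was given on day 1 post-infection, po or sc. Activity is percent reduction of parasitemia on day 3 post-infection versus untreated controls.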

[2] = tested on: Plasmodium falciparum; assay: In vitro antimalarial activity against drug-sensitive Plasmodium falciparum NF54
[3] = tested on: Mus musculus; assay: In vivo evaluation for antimalarial activity against Plasmodium berghei in terms of survival days when administered subcutaneously in mice (Mus musculus); assay type: functional
Summary of the method: (§2)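 P. berghei ANKA infection in Moro SPF mice, groups of three. Treatment was one 100 mg/kg dose on day 1 post-infection, dissolved or suspended in 3% ethanol plus 7% Tween 80, given orally or subcutaneously. Read-out is mean survival time in days, compared with an untreated control group.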

[4] = tested on: Mus musculus; assay: In vivo evaluation for antimalarial activity against Plasmodium berghei in percentage when administered subcutaneously in mice (Mus musculus); assay type: functional; set-up: concentration or dose not given beside the values; summary of the method: as §1
[5] = tested on: Plasmodium falciparum; assay: In vitro antimalarial activity against chloroquine-resistant Plasmodium falciparum K1; assay type: functional, organism-based
Summary of the method: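 Tritiated hypoxanthine uptake assay (modified Desjardins method) on P. falciparum asexual cultures, run on chloroquine-resistant K1 and drug-sensitive NF54 strains.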

[6] = tested on: Mus musculus; assay: In vivo evaluation for antimalarial activity against Plasmodium berghei in terms of survival days when administered orally in mice (Mus musculus); assay type: functional; summary of the method: as §2

SMILES | Activity [1] [%] | IC50 [2] [µM] | Survival [3] [days] | Activity [4] [%] | IC50 [5] [µM] | Survival [6] [days]
COC[C@H]1CCCCC12OOC1(CCCC[C@H]1COC)OO2 (some centres not stated) | 18 | 0.016 | 24.7 | 100 | 0.015 | –
CCOC(=O)C[C@H]1CCCCC12OOC1(CCCC[C@H]1CC(=O)OCC)OO2 (some centres not stated) | 0 | 0.0065 | – | 0 | 0.0062 | –
O=C(O)CC[C@H]1CCCCC12OOC1(CCCC[C@H]1CCC(=O)O)OO2 (some centres not stated) | – | > 0.2 | – | – | > 0.2 | –
OC[C@@H]1CCCCC12OOC1(CCCC[C@@H]1CO)OO2 (some centres not stated) | – | > 0.2 | – | – | > 0.2 | –
CCOC(=O)CC[C@H]1CCCCC12OOC1(CCCC[C@H]1CCC(=O)OCC)OO2 (some centres not stated) | 0 | 0.016 | – | 0 | 0.014 | –
O=C(O)C[C@H]1CCCCC12OOC1(CCCC[C@H]1CC(=O)O)OO2 (some centres not stated) | – | > 0.2 | – | – | > 0.2 | –
c1ccc(COC[C@H]2CCCCC23OOC2(CCCC[C@H]2COCc2ccccc2)OO3)cc1 (some centres not stated) | 0 | 0.026 | – | 0 | 0.018 | –
O=C(OC[C@H]1CCCCC12OOC1(CCCC[C@H]1COC(=O)c1ccccc1)OO2)c1ccccc1 (some centres not stated) | – | > 0.2 | – | – | > 0.2 | –
c1ccc(C[C@H]2CCCCC23OOC2(CCCC[C@H]2Cc2ccccc2)OO3)cc1 (some centres not stated) | – | > 0.2 | – | – | > 0.2 | –
C#CC[C@@H]1CCCCC12OOC1(CCCC[C@@H]1CC#C)OO2 (some centres not stated) | 0 | 0.013 | – | 9 | 0.013 | –
C=CC[C@@H]1CCCCC12OOC1(CCCC[C@@H]1CC=C)OO2 (some centres not stated) | 93 | 0.023 | – | 15 | 0.019 | 7
C[C@@H]1CC[C@H]2[C@@H](C)C(=O)O[C@@H]3O[C@@]4(C)CC[C@@H]1[C@]32OO4 [ARTEMISININ] | 98 | 0.012 | 14 | 100 | – | 7.3
C[C@@H]1CCCCC12OOC1(CCCC[C@@H]1C)OO2 (some centres not stated) [WR-148999] | 99.7 | 0.039 | 27.7 | 100 | 0.028 | 7.7

Reference: ChEMBL document CHEMBL1132122, “Synthesis and antimalarial activity of 11 dispiro-1,2,4,5-tetraoxane analogues of WR 148999. 7,8,15,16-Tetraoxadispiro[5.2.5.2]hexadecanes substituted at the 1 and 10 positions with unsaturated and polar functional groups” (J Med Chem, 1999)
